Test results as given in ChEMBL document CHEMBL1150767, “4-N-, 4-S-, and 4-O-chloroquine analogues: influence of side chain length and quinolyl nitrogen pKa on activity vs chloroquine resistant malaria” (J Med Chem, 2008).

Assays:
Plasmodium falciparum [1] = test: Antimalarial activity against chloroquine-sensitive Plasmodium falciparum HB3 after 72 hrs by SYBR green assay; assay type: functional, organism-based; conditions: HB3, 72 h
In short: (§1)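 Sorbitol-synchronized P. falciparum cultures (>95% rings) at 0.5% parasitemia, 1% hematocrit final, exposed to drug dilutions in complete medium 72 h at 37°C; SYBR Green I added, 1 h at 37°C, fluorescence read at 530 nm (490 nm excitation). Each dilution in triplicate; IC50 averaged over at least two separate assays.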

Plasmodium falciparum [2] = test: Antimalarial activity against chloroquine-resistant Plasmodium falciparum Dd2 after 72 hrs by SYBR green assay; assay type: functional, organism-based; conditions: Dd2, 72 h; in short: as §1
Plasmodium falciparum [3] = test: Selectivity for chloroquine-resistant Plasmodium falciparum Dd2 over chloroquine-sensitive Plasmodium falciparum HB3 as IC50 ratio by SYBR green assay; assay type: functional
Plasmodium falciparum [4] = test: Antimalarial activity against chloroquine-sensitive Plasmodium falciparum GCO3 after 72 hrs by SYBR green assay; assay type: functional, organism-based; conditions: GCO3, 72 h; in short: as §1
Plasmodium falciparum [5] = test: Antimalarial activity against chloroquine-resistant Plasmodium falciparum FCB after 72 hrs by SYBR green assay; assay type: functional, organism-based; in short: as §1
Plasmodium falciparum [6] = test: Selectivity for chloroquine-resistant Plasmodium falciparum FCB over chloroquine-sensitive Plasmodium falciparum GCO3 as IC50 ratio by SYBR green assay; assay type: functional
Plasmodium falciparum [7] = test: Selectivity for chloroquine-resistant Plasmodium falciparum Indochina I over chloroquine-sensitive Plasmodium falciparum Haiti 135 as IC50 ratio by [3H]hypoxanthine uptake; assay type: functional
[8] = Inhibition of haemozoin formation at pH 5.2 after 18 hrs; assay type: functional
In short: (§2)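 Cell-free β-hematin formation in 1 mL containing lecithin (2 μg/ml final), hematin (100 μM final), 0.1 M HCl, propionate buffer at stated pH, and drug (0-1000 μM). Triplicates shaken at 37°C for 18 h. Pellets washed with pH 9.0 bicarbonate to remove uncrystallized heme, dried, dissolved in 0.1 M NaOH, and quantified by absorbance at 402 nm against a heme calibration curve.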

[9] = Inhibition of haemozoin formation at pH 5.6 after 18 hrs; assay type: functional; in short: as §2
Plasmodium falciparum [10] = test: Drug accumulation in digestive vacuole of chloroquine-resistant Plasmodium falciparum assessed as vacuolar accumulation ratio at pH 5.2; assay type: ADME, organism-based
In short: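 Calculated with the Henderson–Hasselbach equation from compound pKa values, taking cytosolic pH 7.4 and DV pH 5.2 for CQR parasites. Experimental pKa came from titrating 10 mM drug in water with 0.1 M NaOH at room temperature, using second-derivative inflection points, three determinations averaged.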

Plasmodium falciparum [11] = test: Drug accumulation in digestive vacuole of chloroquine-sensitive Plasmodium falciparum assessed as vacuolar accumulation ratio at pH 5.6; assay type: ADME, organism-based
In short: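 Calculated, not measured: Henderson–Hasselbach equation with cytosolic pH 7.4 and digestive vacuole pH 5.6 (CQS), using experimental pKa values.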

[12] = Binding affinity to mu dimeric heme in aqueous solution at pH 7.5
In short: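 Hemin first converted to μ-oxo dimer in mild alkaline solution, then titrated to pH 7.5 with Hepes buffer. Heme titrated with increasing drug (0 – 50 μM); absorbance at 402 nm recorded after each addition. Solvent-only titration served as control. Ka derived from ΔAbs402 plots by Scatchard analysis.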

Plasmodium falciparum [13] = test: Antimalarial activity against chloroquine-sensitive Plasmodium falciparum NF54 by [3H]hypoxanthine uptake; assay type: functional, organism-based
Plasmodium falciparum [14] = test: Antimalarial activity against chloroquine-resistant Plasmodium falciparum K1 by [3H]hypoxanthine uptake; assay type: functional, organism-based
Plasmodium falciparum [15] = test: Selectivity for chloroquine-resistant Plasmodium falciparum K1 over chloroquine-sensitive Plasmodium falciparum NF54 as IC50 ratio by [3H]hypoxanthine uptake; assay type: functional

| SMILES | IC50 (Plasmodium falciparum [1]) | IC50 (Plasmodium falciparum [2]) | Ratio IC50 (Plasmodium falciparum [3]) | IC50 (Plasmodium falciparum [4]) | IC50 (Plasmodium falciparum [5]) | Ratio IC50 (Plasmodium falciparum [6]) | Ratio IC50 (Plasmodium falciparum [7]) | IC50 [8] | IC50 [9] | Activity (Plasmodium falciparum [10]) | Activity (Plasmodium falciparum [11]) | Ka [12] | logKA [12] | IC50 (Plasmodium falciparum [13]) | IC50 (Plasmodium falciparum [14]) | Ratio IC50 (Plasmodium falciparum [15]) |
| --- | --- | --- | --- | --- | --- | --- | --- | --- | --- | --- | --- | --- | --- | --- | --- | --- |
| CCN(CC)CCCOc1ccnc2cc(Cl)ccc12 | 5.1 µM | 2.8 µM | 0.549 | 2.34 µM | 2.33 µM | 0.996 |  |  |  |  |  |  |  |  |  |  |
| CCN(CC)CCCCCOc1ccnc2cc(Cl)ccc12 | 1.87 µM | 1.01 µM | 0.54 | 1.49 µM | 0.93 µM | 0.624 |  |  |  |  |  |  |  |  |  |  |
| CCN(CC)CCCCCNc1ccnc2cc(Cl)ccc12 | 0.029 µM | 0.357 µM | 12.3 | 0.066 µM | 0.509 µM | 7.17 | 9.67 |  |  |  |  |  |  |  |  |  |
| CCNCCCCNc1ccnc2cc(Cl)ccc12 | 0.018 µM | 0.649 µM | 36.1 | 0.026 µM | 0.854 µM | 32.8 |  |  |  |  |  |  |  |  |  |  |
| CCN(CC)CCCCC(CCCCN(CC)CC)Oc1ccnc2cc(Cl)ccc12 | 0.073 µM | 0.316 µM | 4.31 | 0.045 µM | 0.604 µM | 13.4 |  |  |  |  |  |  |  |  |  |  |
| CCN(CC)CCCCCSc1ccnc2cc(Cl)ccc12 | 2.33 µM | 1.08 µM | 0.464 | 1.61 µM | 0.814 µM | 0.506 |  |  |  |  |  |  |  |  |  |  |
| CCN(CC)CCCCCCSc1ccnc2cc(Cl)ccc12 | 6.02 µM | 4.11 µM | 0.683 | 4.45 µM | 3.3 µM | 0.742 |  |  |  |  |  |  |  |  |  |  |
| CCN(CC)CCCC(C)Nc1ccnc2cc(Cl)ccc12 (stereo unspecified) [CHLOROQUINE] |  |  |  |  |  |  |  | 35 µM | 16 µM | 23000 | 3700 |  |  |  |  |  |
| CCN(CC)CCCCCCOc1ccnc2cc(Cl)ccc12 | 3.06 µM | 4.16 µM | 1.36 | 2.27 µM | 1.19 µM | 0.524 |  |  |  |  |  |  |  |  |  |  |
| CCN(CC)CCCC(CCCN(CC)CC)Oc1ccnc2cc(Cl)ccc12 | 0.094 µM | 0.409 µM | 4.35 | 0.074 µM | 0.352 µM | 4.75 |  | 199 µM | 687 µM | 79000 | 5000 | 3.47 ×10⁴ /M | 4.5 |  |  |  |
| CCN(CC)CCOc1ccnc2cc(Cl)ccc12 | 5.8 µM | 4.57 µM | 0.788 | 5.29 µM | 5.08 µM | 0.96 |  |  |  |  |  |  |  |  |  |  |
| CCNCCCNc1ccnc2cc(Cl)ccc12 | 0.007 µM | 0.115 µM | 16.4 | 0.02 µM | 0.085 µM | 4.25 |  |  |  |  |  |  |  | 0.015 µM | 0.365 µM | 24.3 |
| CCN(CC)CCCCOc1ccnc2cc(Cl)ccc12 | 2.92 µM | 1.18 µM | 0.404 | 1.66 µM | 1.1 µM | 0.663 |  | > 1000 µM | > 1000 µM | 190 | 67 | 8.82 ×10⁴ /M | 5 |  |  |  |
| CCN(CC)CCSc1ccnc2cc(Cl)ccc12 | 9.53 µM | 5.5 µM | 0.577 | 5.74 µM | 6.02 µM | 1.04 |  |  |  |  |  |  |  |  |  |  |
| CCN(CC)CCCCCCNc1ccnc2cc(Cl)ccc12 | 0.097 µM | 0.085 µM | 0.876 | 0.016 µM | 0.102 µM | 6.38 | 11.2 |  |  |  |  |  |  |  |  |  |
| CCN(CC)CCCCSc1ccnc2cc(Cl)ccc12 | 7.39 µM | 4.44 µM | 0.601 | 5.63 µM | 3.5 µM | 0.622 |  | 216 µM | 155 µM | 170 | 64 | 8.22 ×10⁴ /M | 4.9 |  |  |  |
| CCN(CC)CC(CN(CC)CC)Oc1ccnc2cc(Cl)ccc12 | 1.49 µM | 1.29 µM | 0.866 | 2.25 µM | 3.83 µM | 1.7 |  |  |  |  |  |  |  |  |  |  |
| CCN(CC)CCNc1ccnc2cc(Cl)ccc12 | 0.013 µM | 0.026 µM | 2 | 0.013 µM | 0.03 µM | 2.3 | 0.714 |  |  |  |  |  |  | 0.021 µM |  | 2.33 |
| CCN(CC)CCCNc1ccnc2cc(Cl)ccc12 |  | 0.026 µM | 4.33 | 0.007 µM | 0.029 µM | 4.14 | 1.2 |  |  |  |  |  |  | 0.018 µM | 0.06 µM | 3.33 |
| CCN(CC)CCCCNc1ccnc2cc(Cl)ccc12 | 0.012 µM | 0.199 µM | 16.6 | 0.049 µM | 0.181 µM | 3.69 | 10.2 | 24 µM | 12 µM | 23000 | 3700 | 1.65 ×10⁵ /M | 5.2 |  |  |  |
| CCN(CC)CCCSc1ccnc2cc(Cl)ccc12 | 5.6 µM | 2.66 µM | 0.475 | 3.46 µM | 1.61 µM | 0.465 |  |  |  |  |  |  |  |  |  |  |
| CCNCCCCCNc1ccnc2cc(Cl)ccc12 | 0.021 µM | 0.786 µM | 37.4 | 0.062 µM | 1.27 µM | 20.5 |  |  |  |  |  |  |  |  |  |  |
| CCNCCNc1ccnc2cc(Cl)ccc12 | 0.012 µM | 0.081 µM | 6.75 | 0.012 µM | 0.089 µM | 7.42 |  |  |  |  |  |  |  | 0.021 µM | 0.133 µM | 1.25 |
| CCNCCCCCCNc1ccnc2cc(Cl)ccc12 | 0.019 µM | 0.982 µM | 31.3 | 0.052 µM | 0.987 µM | 10 |  |  |  |  |  |  |  |  |  |  |
